ChEMBL document CHEMBL1132620, “Piperazine imidazo[1,5-a]quinoxaline ureas as high-affinity GABAA ligands of dual functionality” (J Med Chem, 1999)
pKi: −log10 of the molar value. Active and inactive are the calls of the source. No cut-off for these calls is given here.

What was measured:
[1] = molecular target: T1, GABA-A receptor; alpha-1/beta-2/gamma-2 (Homo sapiens) (UniProt P14867+P47870+P18507); assay: (§1) In vitro GABA-mediated chloride current in A293 cells expressing GABA-A benzodiazepine receptor alpha-1-beta-2-gamma-2 subunits at 5 uM; assay type: functional, cell-based; settings: HEK293
[2] = molecular target: GABA-A receptor; anion channel; assay: (§2) Displacement of [3H]flunitrazepam from GABA-A benzodiazepine receptor of rat cortical membranes; assay type: cell membranes, Membrane
Summary of the method: (§3)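 Rat membranes incubated 60 min at 4 °C with [3H]flunitrazepam, 50 µg membrane protein and graded test drug in 200 µL containing NaCl, 10 mM Hepes/Tris pH 7.4 and 1 mM MgCl2; bound ligand separated by rapid filtration on GF/B; mean affinity, SE ≤10% of mean.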

[3] = molecular target: T1, GABA-A receptor; alpha-1/beta-2/gamma-2 (Homo sapiens); assay: as §1; assay type: functional, cell-based; settings: HEK293; remark: listed apart in the source
Rattus norvegicus = assay: In vivo efficacy evaluated for ability to antagonize metrazole induced clonic convulsions in rat after ip injection; assay type: functional
[4] = molecular target: T2, GABA-A receptor; anion channel (Rattus norvegicus) (UniProt O09028+P15431+P18506+P18508+P19969+P20236+P23574+P23576+P28471+P28473+P30191+P62813+P63079+P63138+Q91ZM7+Q9ES14); assay: Shift in [35S]TBPS binding to GABA-A Benzodiazepine receptor of rat brain membrane
Mus musculus [5] = species on record: Mus musculus; assay: Ability to antagonize the muscle relaxation effect in mice caused by a benzodiazepine full agonist, triazolam.; assay type: functional
Summary of the method: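 Muscle relaxation induced by triazolam; test compound and triazolam given separately, traction scored 30 min after dosing; ED50 for blocking the relaxant effect.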

Mus musculus [6] = assay: In vivo acute electroshock physical dependence activity in mice; Active; assay type: functional, organism-based
[7] = molecular target: T2, GABA-A receptor; anion channel (Rattus norvegicus); assay: as §2; assay type: cell membranes; design: concentration or dose not given beside the values; settings: Membrane, concentration not given here; summary of the method: as §3
Mus musculus [8] = assay: In vivo efficacy is evaluated by percent control of cerebellar GMP levels in (drug+stress) treated mice/mice under stress; assay type: functional; design: concentration or dose not given beside the values
Summary of the method: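 Male CF-1 mice given drug orally in vehicle 122 before electric footshock stress, controls given vehicle (1 mL/100 g); killed 30 min after treatment; cerebellum homogenized in 1% perchloric acid, iced 30 min, boiled 5 min, spun 17000g 20 min; supernatant cGMP by radioimmunoassay, expressed as % of stress control.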

[9] = molecular target: GABA A receptor alpha-3/beta-2/gamma-2 (Homo sapiens) (UniProt P47870+P18507+P34903); assay: In vitro GABA-mediated chloride current in A293 cells expressing GABA-A benzodiazepine receptor alpha-3-beta-2-gamma-2 subunits at 5 uM; assay type: functional, cell-based; settings: HEK293
[10] = molecular target: T2, GABA-A receptor; anion channel (Rattus norvegicus); assay: Inhibition of [35S]TBPS binding to GABA-A Benzodiazepine receptor of rat brain membranes; assay type: cell membranes; settings: Membrane
Mus musculus [11] = assay: In vivo acute electroshock physical dependence activity in mice; Not active.; assay type: functional, organism-based

Structure (SMILES) | Change in Cl- current [1] | pKi [2] | Change in Cl- current [3] | ED50 (Rattus norvegicus) [mg/kg] | Shift [4] | ED50 (Mus musculus [5]) [mg/kg] | Acute electroshock activity (Mus musculus [6]) | inhibition [7] [%] | Control (Mus musculus [8]) [%] | Change in Cl- current [9] | Shift [10] | Acute electroshock activity (Mus musculus [11])
C[C@H]1CN(C(=O)N2Cc3c(C(=O)OC(C)(C)C)ncn3-c3ccc(C(F)(F)F)cc32)C[C@H](C)N1 | 0.5 | 6.56 | 1 | 39.7 | 0.41 | > 30 | Active | – | – | – | – | –
CC(=O)N1[C@H](C)CN(C(=O)N2Cc3c(C(=O)OC(C)(C)C)ncn3-c3ccc(Cl)cc32)C[C@@H]1C | – | 8.33 | 0.79 | 14.8 | 0.94 | > 30 | Active | 22 | – | – | – | –
C[C@H]1CN(C(=O)N2Cc3c(C(=O)OC(C)(C)C)ncn3-c3ccc(Cl)cc32)CCN1 | 0.8 | 8.17 | 0.1 | 1.2 | 0.12 | > 30 | Active | 74 | 56 | – | – | –
Cc1ccc2c(c1)N(C(=O)N1C[C@@H](C)N[C@@H](C)C1)Cc1c(C(=O)OC(C)(C)C)ncn1-2 | 0.84 | 8.33 | 0.3 | – | 0.38 | > 30 | Active | 55 | 73 | 0.1 | – | –
C[C@H]1NCCN(C(=O)N2Cc3c(C(=O)OC(C)(C)C)ncn3-c3ccc(Cl)cc32)[C@H]1C | 0.7 | 8.63 | 0 | 0.7 | 0.27 | > 30 | Active | 78 | 70 | – | – | –
CN1CCN(C(=O)N2Cc3c(C(=O)OC(C)(C)C)ncn3-c3ccc(Cl)cc32)CC1 | – | 7.96 | 0.98 | 7.4 | 0.57 | 11 | – | 29 | 94 | 0.44 | – | –
CC1CN(C(=O)N2Cc3c(C(=O)OC(C)(C)C)ncn3-c3ccc(Cl)cc32)CCN1 (centres undefined) | 0.5 | 8.35 | 0.17 | 8.8 | 0.18 | > 30 | Active | 68 | – | – | – | –
CC(C)(C)OC(=O)c1ncn2c1CN(C(=O)N1CCOCC1)c1ccccc1-2 | – | 8.61 | 0.14 | > 50 | – | – | – | – | – | – | 0 | –
CC(C)(C)OC(=O)c1ncn2c1CN(C(=O)N1CCCCC1)c1ccccc1-2 | – | 8.87 | 0 | > 50 | – | 4 | – | 44 | 91 | – | 0.08 | inactive
CCCC(=O)O.CCN1[C@H](C)CN(C(=O)N2Cc3c(C(=O)OC(C)(C)C)ncn3-c3ccc(Cl)cc32)C[C@@H]1C | 0.94 | 7.98 | 0.5 | 3.7 | 0.15 | > 30 | – | 84 | 88 | – | – | inactive
C[C@@H]1CN(C(=O)N2Cc3c(C(=O)OC(C)(C)C)ncn3-c3ccc(C(F)(F)F)cc32)C[C@H](C)N1C | – | 7.50 | 0.81 | 6.2 | 0.26 | 21.8 | Active | 17 | – | – | – | –
CC1(C)CN(C(=O)N2Cc3c(C(=O)OC(C)(C)C)ncn3-c3ccc(Cl)cc32)CC(C)(C)N1 | – | 8.49 | 1.14 | 3.7 | 0.77 | > 30 | Active | 47 | 40 | – | – | –
Cc1ccc2c(c1)N(C(=O)N1CCN[C@@H](C)C1)Cc1c(C(=O)OC(C)(C)C)ncn1-2 | 1.1 | 7.75 | 0.4 | 25 | 0.59 | > 30 | Active | 32 | 55 | – | – | –
C[C@@H]1CN(C(=O)N2c3cc(Cl)ccc3-n3cnc(C(=O)OC(C)(C)C)c3C2(C)C)C[C@H](C)N1 | – | 7.70 | 0.96 | 0.4 | 1.23 | – | Active | 94 | 30 | 1.08 | – | –
CC1CN(C)CC(C)N1C(=O)N1Cc2c(C(=O)OC(C)(C)C)ncn2-c2ccc(Cl)cc21 (centres undefined) | – | 7.04 | 1.71 | 6.2 | 1.02 | > 30 | – | 32 | 100 | 0.69 | – | inactive
C[C@@H]1CN(C(=O)N2c3cc(Cl)ccc3-n3cnc(C(=O)OC(C)(C)C)c3C2(C)C)C[C@H](C)N1C | – | 7.40 | 2.6 | 0.6 | 1.43 | > 30 | Active | 84 | 38 | 0.68 | – | –
Cc1ccc2c(c1)N(C(=O)N1C[C@@H](C)N(C)[C@@H](C)C1)Cc1c(C(=O)OC(C)(C)C)ncn1-2 | – | 8.02 | 1.37 | 1.6 | 0.11 | > 30 | Active | 64 | 57 | 0.56 | – | –
CN(C)C(=O)N1Cc2c(C(=O)OC(C)(C)C)ncn2-c2ccc(Cl)cc21 | – | 8.25 | 0.35 | 10.5 | – | – | – | – | – | – | 0.51 | –
CC(C)(C)OC(=O)c1ncn2c1CN(C(=O)N1CCN(c3ccccn3)CC1)c1cc(Cl)ccc1-2 | 0.35 | 7.82 | 0.83 | > 50 | 0.32 | > 30 | Active | 3.4 | – | – | – | –
Cc1ccc2c(c1)N(C(=O)N1C[C@H](C)N[C@@H](C)C1)Cc1c(C(=O)OC(C)(C)C)ncn1-2 | 1.3 | 7.59 | 1.3 | 7.4 | 0.77 | > 30 | Active | 17 | 79 | – | – | –
CN(C)C(=O)N1Cc2c(-c3noc(C4CC4)n3)ncn2-c2ccccc21 [PNU-91571] | – | – | 0.68 | 21 | – | 1 | – | – | 61 | – | 0.69 | inactive
